Activity calls are given as the source filed them.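 Rule for the calls, unless noted: active = growth inhibition above 25% in both replicates, a cutoff set 3 SD above the mean; inconclusive = above 25% in only one replicate; inactive = the rest.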
assay: S. cerevisiae growth inhibition in permissive medium (OD615), pilot counter-assay for S. cerevisiae lifespan shortening project, permissive growth control (AID 705); details: OD615, 24 h, at 10 µM, active compounds read high
Outline: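 System: engineered DeaD yeast; Medium: permissive raffinose/galactose medium; Compound dosing: 10 µM single dose, 0.25% DMSO; Incubation: 4 h cell pre-growth, 24 h exposure at 30 °C; Technique: OD at 615 nm; Evaluation: growth inhibition from lowered OD615 after 24 h.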

Structure (SMILES) | growth inhibition
O=C(Cn1c(=O)[nH]c2ccsc2c1=O)NC1CCCCC1 | -3.32% (inactive)
Cc1cc(Nc2ccc(F)cc2Cl)n2nc(C)nc2n1 | -9.76% (inactive)
COc1ccc(C)cc1NC(=O)CSc1nnc(-c2ccc(C)cc2)o1 | -8.71% (inactive)
c1ccc(OCCOCCSc2ncccn2)cc1 | 1.54% (inactive)
Fc1cc2nc(-c3ccncc3)[nH]c2cc1F | -7.19% (inactive)
Cc1cc(N)n2ncc(-c3cccc(Br)c3)c2n1 | 2.1% (inactive)
COc1cccc(-c2cc(C(=O)Nn3cnnc3)c3ccccc3n2)c1 | -12.2% (inactive)
CC(=O)C1C(c2ccc(O)cc2)NC(=O)NC1(O)C(F)(F)F (stereo not given) | -15.9% (inactive)
O=C(O)c1ccc(CSc2nnc(-c3ccco3)o2)cc1 | 7.71% (inactive)
CC1Cn2c(nnc2-c2cccc(N)c2)S1 (stereo not given) | 1.06% (inactive)
Cc1cccc(-n2c(Cc3cc(=O)[nH]c(=O)[nH]3)nnc2SC(C)C)c1 | -8.09% (inactive)
COc1ccc(C2(O)CCN(C(=O)c3ccc4c(c3)OCO4)CC2)cc1 | -12.1% (inactive)
O=C(Nc1cccc2c1CCCC2)c1ccc(Br)o1 | -11.8% (inactive)
CCCNC(=O)NCCc1c(C)[nH]c2ccccc12 | 4.3% (inactive)
CCCC(=O)NC(C)c1nc2ccccc2n1CC (stereo not given) | -0.24% (inactive)
CCCN(CCC)S(=O)(=O)c1ccc(C(=O)NCc2ccc3c(c2)OCO3)cc1 | -12.9% (inactive)
CCCNc1nc2c(c(=O)n(C)c(=O)n2C)n1Cc1ccc(F)cc1 | -3.24% (inactive)
c1ccc(-c2ccccc2-n2cnnn2)cc1 | 4.66% (inactive)
COc1cccc(-c2nc(CS(=O)CC(=O)O)c(C)o2)c1 (stereo not given) | -1.73% (inactive)
N=c1n(CCOc2ccccc2)c2ccccc2n1CCN1CCOCC1 | -1.46% (inactive)

Structure (SMILES) | growth inhibition
COc1ccc(CCNc2ncnc3nc[nH]c23)cc1OC | 0.1% (inactive)
CCSc1sccc1C1C(C#N)=C(N)N(c2cccnc2)C2=C1C(=O)CC(C)(C)C2 (stereo not given) | -14.3% (inactive)
Cc1nc(CNS(=O)(=O)c2ccccc2F)cs1 | -2.92% (inactive)
CC(=O)N(c1ccc(C)cc1)C1C=CS(=O)(=O)C1 (stereo not given) | -8.96% (inactive)
CCc1cccc(C)c1NC(=O)C1CCCO1 (stereo not given) | -5.15% (inactive)
Nc1nc2n(n1)C(c1ccccc1Cl)CC(c1ccc(F)cc1)N2 (stereo not given) | 0.695% (inactive)
N#Cc1ccc(N2CCN(C(=O)c3cccc(F)c3)CC2)c(F)c1 | 6.81% (inactive)
CCn1ccc(C(=O)Nc2ccc(Cl)cn2)n1 | -9.65% (inactive)
CCOC(=O)c1cn(-c2ccccc2)nc1-c1cccnc1 | -13.6% (inactive)
CCOC(=O)c1c(C)n(C)c2ccc(OCC(O)CN(CC)CC)cc12 (stereo not given) | -9.63% (inactive)
O=C(NCCC1=CCCCC1)NC1CCCCC1 | -7.04% (inactive)
CC(=O)Nc1ccc(-n2c(C)c(C(C)=O)c(C(C)=O)c2C)cc1 | -2.51% (inactive)
COCCOC(=O)C1=C(C)NC2=C(C(=O)CC(C)(C)C2)C1c1ccc2c(c1)OCO2 (stereo not given) | -5.88% (inactive)
CCOc1ccccc1Nc1ncnc2c1cnn2-c1ccccc1 | -6.82% (inactive)
O=C1NCCCC1C(=O)N1CCN(C(=O)c2ccco2)CC1 (stereo not given) | -3.22% (inactive)
CCC(=O)NCCn1c(C)cc2ccccc21 | 8.84% (inactive)
CCCCNC(=O)Nc1cc(C(=O)OC)ccc1C | -6.38% (inactive)
CCOc1ccc(N=Cc2c(O)cc(C)oc2=O)cc1 | -1.27% (inactive)
CC(C)C(NS(=O)(=O)c1ccc2c3c(cccc13)C(=O)N2)C(=O)O (stereo not given) | -4.62% (inactive)
Cc1ccc(NC(=O)c2cc(-c3cccc(O)c3)on2)cc1C | -19.1% (inactive)

assay: S. cerevisiae growth inhibition in restrictive medium, OD615, pilot screen, restrictive growth control, yeast lifespan reduction project (AID 706;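 active = growth inhibition above a set limit, 3 SD over mean compound inhibition, in both replicates, cut at about 43% in these data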;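 note: modified DeaD lifespan yeast strain shifted to restrictive glucose medium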); details: OD615, 48 h, at 10 µM, active compounds read high
Outline: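 Material: modified S. cerevisiae; buffer or medium: CSMM-D glucose medium; doses: one concentration, 10 µM final, 0.25% DMSO; incubation: 48 h compound exposure at 30 °C; detection: optical density at 615 nm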

Structure (SMILES) | growth inhibition
O=C(Cn1c(=O)[nH]c2ccsc2c1=O)NC1CCCCC1 | -5.46% (inactive)
Cc1cc(Nc2ccc(F)cc2Cl)n2nc(C)nc2n1 | -13% (inactive)
COc1ccc(C)cc1NC(=O)CSc1nnc(-c2ccc(C)cc2)o1 | 30.3% (inactive)
c1ccc(OCCOCCSc2ncccn2)cc1 | -1.09% (inactive)
Fc1cc2nc(-c3ccncc3)[nH]c2cc1F | -19.1% (inactive)
Cc1cc(N)n2ncc(-c3cccc(Br)c3)c2n1 | -6.45% (inactive)
COc1cccc(-c2cc(C(=O)Nn3cnnc3)c3ccccc3n2)c1 | -11.8% (inactive)
CC(=O)C1C(c2ccc(O)cc2)NC(=O)NC1(O)C(F)(F)F (stereo not given) | -25.1% (inactive)
O=C(O)c1ccc(CSc2nnc(-c3ccco3)o2)cc1 | 9.04% (inactive)
CC1Cn2c(nnc2-c2cccc(N)c2)S1 (stereo not given) | 14.3% (inactive)
Cc1cccc(-n2c(Cc3cc(=O)[nH]c(=O)[nH]3)nnc2SC(C)C)c1 | -1.15% (inactive)
COc1ccc(C2(O)CCN(C(=O)c3ccc4c(c3)OCO4)CC2)cc1 | -15.2% (inactive)
O=C(Nc1cccc2c1CCCC2)c1ccc(Br)o1 | 6.87% (inactive)
CCCNC(=O)NCCc1c(C)[nH]c2ccccc12 | -9.91% (inactive)
CCCC(=O)NC(C)c1nc2ccccc2n1CC (stereo not given) | 4.37% (inactive)
CCCN(CCC)S(=O)(=O)c1ccc(C(=O)NCc2ccc3c(c2)OCO3)cc1 | -18.8% (inactive)
CCCNc1nc2c(c(=O)n(C)c(=O)n2C)n1Cc1ccc(F)cc1 | -4.52% (inactive)
c1ccc(-c2ccccc2-n2cnnn2)cc1 | 3.99% (inactive)
COc1cccc(-c2nc(CS(=O)CC(=O)O)c(C)o2)c1 (stereo not given) | 2.52% (inactive)
N=c1n(CCOc2ccccc2)c2ccccc2n1CCN1CCOCC1 | 6.28% (inactive)

Structure (SMILES) | growth inhibition
COc1ccc(CCNc2ncnc3nc[nH]c23)cc1OC | 20% (inactive)
CCSc1sccc1C1C(C#N)=C(N)N(c2cccnc2)C2=C1C(=O)CC(C)(C)C2 (stereo not given) | -6.69% (inactive)
Cc1nc(CNS(=O)(=O)c2ccccc2F)cs1 | 0.715% (inactive)
CC(=O)N(c1ccc(C)cc1)C1C=CS(=O)(=O)C1 (stereo not given) | 7.8% (inactive)
CCc1cccc(C)c1NC(=O)C1CCCO1 (stereo not given) | -1.12% (inactive)
Nc1nc2n(n1)C(c1ccccc1Cl)CC(c1ccc(F)cc1)N2 (stereo not given) | 2.18% (inactive)
N#Cc1ccc(N2CCN(C(=O)c3cccc(F)c3)CC2)c(F)c1 | 4.18% (inactive)
CCn1ccc(C(=O)Nc2ccc(Cl)cn2)n1 | 11.6% (inactive)
CCOC(=O)c1cn(-c2ccccc2)nc1-c1cccnc1 | -8.75% (inactive)
CCOC(=O)c1c(C)n(C)c2ccc(OCC(O)CN(CC)CC)cc12 (stereo not given) | -1.99% (inactive)
O=C(NCCC1=CCCCC1)NC1CCCCC1 | 8.29% (inactive)
CC(=O)Nc1ccc(-n2c(C)c(C(C)=O)c(C(C)=O)c2C)cc1 | -2.06% (inactive)
COCCOC(=O)C1=C(C)NC2=C(C(=O)CC(C)(C)C2)C1c1ccc2c(c1)OCO2 (stereo not given) | -4.59% (inactive)
CCOc1ccccc1Nc1ncnc2c1cnn2-c1ccccc1 | -5.11% (inactive)
O=C1NCCCC1C(=O)N1CCN(C(=O)c2ccco2)CC1 (stereo not given) | -1.05% (inactive)
CCC(=O)NCCn1c(C)cc2ccccc21 | 11.4% (inactive)
CCCCNC(=O)Nc1cc(C(=O)OC)ccc1C | -14.2% (inactive)
CCOc1ccc(N=Cc2c(O)cc(C)oc2=O)cc1 | 8.93% (inactive)
CC(C)C(NS(=O)(=O)c1ccc2c3c(cccc13)C(=O)N2)C(=O)O (stereo not given) | -4.4% (inactive)
Cc1ccc(NC(=O)c2cc(-c3cccc(O)c3)on2)cc1C | -5.78% (inactive)

— PubChem BioAssay
